In paper PMC2828537 (Pflugers Archiv : European journal of physiology, 2009):

Columns and labels:
Type in all cases: cell-based
murine TRPV1 [1] = target: T1, murine TRPV1 (Mus musculus, UniProt Q704Y3); experiment: Two-electrode voltage clamp of Xenopus oocytes expressing murine TRPV1; details: 100 µM FFA with 100 µM 2APB
Procedure, shortened: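 Collagenase-defolliculated Xenopus oocytes (>1.5 mm) were injected with 5 ng cRNA and kept 2–5 days at 19°C in ND96. Two-electrode clamp used a nominally Ca²⁺-free bath (pH 7.4), holding −20 mV, a 20 ms step to −100 mV, then a 200 ms ramp to +100 mV each second, at 22°C.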

[2] = target: T2, human TRPA1 endogenously expressed in WI-38 fibroblasts (Homo sapiens, UniProt O75762); experiment: Whole-cell recordings of WI-38 cells
T2 sequence (O75762 whole entry, the tested form may be a part): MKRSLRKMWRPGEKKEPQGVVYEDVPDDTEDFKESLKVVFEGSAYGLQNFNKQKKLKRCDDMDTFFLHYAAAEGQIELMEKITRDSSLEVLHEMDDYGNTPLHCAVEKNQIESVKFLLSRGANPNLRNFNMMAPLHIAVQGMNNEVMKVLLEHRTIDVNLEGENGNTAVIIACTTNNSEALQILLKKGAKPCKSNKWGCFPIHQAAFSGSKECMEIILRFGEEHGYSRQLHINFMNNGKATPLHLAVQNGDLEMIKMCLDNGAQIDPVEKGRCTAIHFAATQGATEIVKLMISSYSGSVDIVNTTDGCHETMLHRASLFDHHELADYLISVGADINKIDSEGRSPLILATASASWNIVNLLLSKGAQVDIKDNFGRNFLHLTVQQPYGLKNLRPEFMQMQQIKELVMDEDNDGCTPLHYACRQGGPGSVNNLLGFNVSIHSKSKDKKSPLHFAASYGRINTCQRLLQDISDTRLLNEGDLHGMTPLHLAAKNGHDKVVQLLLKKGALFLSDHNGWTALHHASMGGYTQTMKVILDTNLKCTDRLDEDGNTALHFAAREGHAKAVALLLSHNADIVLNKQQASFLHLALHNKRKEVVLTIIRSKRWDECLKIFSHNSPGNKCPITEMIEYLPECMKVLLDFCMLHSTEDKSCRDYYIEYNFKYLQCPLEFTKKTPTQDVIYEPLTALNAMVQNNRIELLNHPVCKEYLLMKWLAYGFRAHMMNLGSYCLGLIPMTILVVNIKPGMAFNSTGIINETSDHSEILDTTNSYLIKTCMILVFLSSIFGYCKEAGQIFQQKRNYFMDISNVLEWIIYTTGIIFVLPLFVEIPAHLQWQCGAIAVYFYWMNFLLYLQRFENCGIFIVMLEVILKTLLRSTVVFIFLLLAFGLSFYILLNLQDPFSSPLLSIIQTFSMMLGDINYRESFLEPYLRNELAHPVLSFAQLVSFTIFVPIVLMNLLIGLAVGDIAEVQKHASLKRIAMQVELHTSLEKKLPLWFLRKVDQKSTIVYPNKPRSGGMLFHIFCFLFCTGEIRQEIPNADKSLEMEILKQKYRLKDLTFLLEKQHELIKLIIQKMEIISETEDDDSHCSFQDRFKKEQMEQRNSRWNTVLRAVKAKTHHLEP
Procedure, shortened: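 WI-38 cells grown in MEM with 10% heat-inactivated FBS and penicillin/streptomycin at 37°C, 5% CO₂. Cells were detached with 0.05% trypsin plus 0.53 mM EDTA in Ca²⁺/Mg²⁺-free HBSS for 5–10 min, held at 37°C, then settled on polyornithine-coated coverslips for 3–5 min before perfusion. Whole-cell voltage clamp was sampled at 5 kHz, with 100 ms ramps from −100 to +100 mV (holding −60 mV) applied every 0.5 s.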

[3] = target: human TRPA1 Cys621Ser, Cys641Ser and Cys665Ser triple mutant (Homo sapiens, UniProt O75762, C621S/C641S/C665S); experiment: Currents of human TRPA1 triple cysteine mutant; details: HH, unpublished results
Chain of human TRPA1 Cys621Ser, Cys641Ser and Cys665Ser triple mutant (O75762 whole entry C621S/C641S/C665S): as the sequence (O75762 whole entry, the tested form may be a part) above, with C621S, C641S, C665S counted along it

rat TRPA1 = rat TRPA1 (Rattus norvegicus, UniProt Q6RI86); experiment: Two-electrode voltage clamp of Xenopus oocytes expressing rat TRPA1; details: for response to FFA and AITC together, % of that evoked by FFA alone: 30 µM FFA + 3 µM AITC; for current stimulated by FFA and CA together, % of that evoked by FFA: 30 µM FFA + 3 µM CA; for current with FFA at 14°C, % of that evoked by the same concentration at 22°C / increase of FFA-activated current by raising bath Ca2+ to 10 mM / decrease of FFA-activated current amplitude in BAPTA-injected oocytes: 30 µM FFA; for decrease of FFA-activated current amplitude in BAPTA-injected oocytes / EC50: nominally Ca2+-free bath; for decrease of FFA-activated current amplitude in BAPTA-injected oocytes: BAPTA ~2.5 mM
Chain of rat TRPA1 (Q6RI86 whole entry): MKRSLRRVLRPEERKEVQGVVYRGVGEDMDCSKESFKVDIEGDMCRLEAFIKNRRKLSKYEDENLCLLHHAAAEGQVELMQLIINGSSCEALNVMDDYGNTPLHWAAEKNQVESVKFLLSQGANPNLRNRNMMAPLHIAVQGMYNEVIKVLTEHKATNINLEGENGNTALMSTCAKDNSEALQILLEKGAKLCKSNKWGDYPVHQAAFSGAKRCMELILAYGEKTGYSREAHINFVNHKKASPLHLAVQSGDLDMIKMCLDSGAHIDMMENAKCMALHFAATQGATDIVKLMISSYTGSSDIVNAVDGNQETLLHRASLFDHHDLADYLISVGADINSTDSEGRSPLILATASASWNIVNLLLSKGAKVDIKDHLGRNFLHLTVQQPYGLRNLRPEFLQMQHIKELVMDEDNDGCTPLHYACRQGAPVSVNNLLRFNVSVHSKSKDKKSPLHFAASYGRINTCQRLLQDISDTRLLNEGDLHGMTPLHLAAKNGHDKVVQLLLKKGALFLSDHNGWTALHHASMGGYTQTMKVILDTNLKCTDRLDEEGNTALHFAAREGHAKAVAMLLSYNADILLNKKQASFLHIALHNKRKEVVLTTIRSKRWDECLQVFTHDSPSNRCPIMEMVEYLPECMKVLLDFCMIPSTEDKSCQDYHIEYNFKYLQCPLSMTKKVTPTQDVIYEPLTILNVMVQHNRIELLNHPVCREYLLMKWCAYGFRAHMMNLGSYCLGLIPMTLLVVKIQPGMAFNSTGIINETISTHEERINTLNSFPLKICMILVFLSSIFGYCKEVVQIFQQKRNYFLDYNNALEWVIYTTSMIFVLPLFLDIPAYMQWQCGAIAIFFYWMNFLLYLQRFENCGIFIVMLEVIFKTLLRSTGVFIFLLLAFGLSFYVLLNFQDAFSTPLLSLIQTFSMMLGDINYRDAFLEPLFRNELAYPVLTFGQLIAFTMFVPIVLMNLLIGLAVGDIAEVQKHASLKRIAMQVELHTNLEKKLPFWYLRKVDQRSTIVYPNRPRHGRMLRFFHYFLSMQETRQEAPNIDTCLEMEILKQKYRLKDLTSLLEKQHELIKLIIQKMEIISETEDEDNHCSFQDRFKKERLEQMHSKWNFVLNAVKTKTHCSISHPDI

[4] = target: T2, human TRPA1 endogenously expressed in WI-38 fibroblasts; experiment: Fluo4 [Ca2+]i assay in WI-38 fibroblasts
HEK293 cells = experiment: Fluo4 [Ca2+]i assay in parental HEK293 cells; details: 300 µM
Procedure, shortened: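 Wild-type HEK293 cells in DMEM (4.5 mg/ml glucose, 10% heat-inactivated FBS, penicillin/streptomycin), plated on polyornithine-treated wells for 14–18 hrs. Loaded with Fluo4-AM (2 µM, 60 min, 37°C) in ECS with 2 mM probenecid, then washed. Test compound was given robotically at 300 µM final. Fluorescence was read on a plate reader at ex 494/em 525 nm, 0.67 Hz, 20–25°C.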

murine TRPV3 = target: T3, murine TRPV3 (Mus musculus, UniProt Q8K424); experiment: Fluo4 [Ca2+]i assay in stable HEK293 TRPV3 cell line
T3 sequence (Q8K424 1-791): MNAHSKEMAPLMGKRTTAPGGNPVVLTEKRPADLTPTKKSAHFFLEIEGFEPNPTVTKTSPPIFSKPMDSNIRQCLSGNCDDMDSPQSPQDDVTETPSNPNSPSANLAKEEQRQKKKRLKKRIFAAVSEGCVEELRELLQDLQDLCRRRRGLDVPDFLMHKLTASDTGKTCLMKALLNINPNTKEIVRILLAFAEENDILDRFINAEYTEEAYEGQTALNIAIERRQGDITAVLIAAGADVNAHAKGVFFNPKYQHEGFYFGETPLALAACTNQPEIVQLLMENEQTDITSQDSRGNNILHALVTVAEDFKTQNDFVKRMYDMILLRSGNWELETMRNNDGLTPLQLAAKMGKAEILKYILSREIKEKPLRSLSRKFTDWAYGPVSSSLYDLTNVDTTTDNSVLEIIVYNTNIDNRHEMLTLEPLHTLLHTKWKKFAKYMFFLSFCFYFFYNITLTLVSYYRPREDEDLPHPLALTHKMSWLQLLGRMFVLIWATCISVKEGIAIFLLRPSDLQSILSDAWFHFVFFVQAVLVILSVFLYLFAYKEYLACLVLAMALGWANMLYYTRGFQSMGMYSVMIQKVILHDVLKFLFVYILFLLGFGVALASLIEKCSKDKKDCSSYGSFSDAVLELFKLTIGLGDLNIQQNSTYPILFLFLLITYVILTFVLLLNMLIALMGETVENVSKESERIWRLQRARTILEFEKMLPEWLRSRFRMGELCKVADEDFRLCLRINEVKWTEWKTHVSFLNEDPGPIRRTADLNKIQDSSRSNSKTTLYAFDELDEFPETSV
Procedure, shortened: (§1)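 Stable HEK293 lines expressing murine TRPV3 (clonal) or TRPM8 (polyclonal), selected with 400 µg/ml G418. Seeded at ~100,000 cells/well on polyornithine-treated wells and grown 14–18 hrs. Loaded with 2 µM Fluo4-AM plus 0.05% Pluronic F-127 in ECS (pH 7.4) for 60 min at 37°C, with 2 mM probenecid throughout. Test compound and channel agonist added robotically. Fluorescence read at ex 494/em 525 nm, 0.67 Hz, 20–25°C. Maximal fluorescence change reported, n = 3.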

murine TRPV1 [5] = target: T1, murine TRPV1; experiment: Fura2 Ca2+ imaging of HEK293 cells transiently expressing TRPV1
Procedure, shortened: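 Murine TRPV1 (pIRES2EGFP) was transiently expressed in HEK293 cells, which were seeded on polyornithine coverslips one day after transfection. After 16 hrs, cells were loaded with 2 µM Fura2-AM plus 0.05% Pluronic F-127 (60 min, 37°C). Transfected cells were identified by GFP (470 nm). Imaging used 340/380 nm excitation and 510 nm emission at 22°C. Capsaicin and test compound were perfused at final concentration. Maximal Fura2 ratio change reported, n = 3.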

human TRPA1 = human TRPA1 (Homo sapiens, UniProt O75762); experiment: Fluo4 [Ca2+]i assay in HEK-A1 cells
Chain of human TRPA1 (O75762 whole entry): as the sequence (O75762 whole entry, the tested form may be a part) above

murine TRPM8 = murine TRPM8 (Mus musculus, UniProt Q8R4D5); experiment: Fluo4 [Ca2+]i assay in stable HEK293 TRPM8 cell line
Chain of murine TRPM8 (Q8R4D5 whole entry): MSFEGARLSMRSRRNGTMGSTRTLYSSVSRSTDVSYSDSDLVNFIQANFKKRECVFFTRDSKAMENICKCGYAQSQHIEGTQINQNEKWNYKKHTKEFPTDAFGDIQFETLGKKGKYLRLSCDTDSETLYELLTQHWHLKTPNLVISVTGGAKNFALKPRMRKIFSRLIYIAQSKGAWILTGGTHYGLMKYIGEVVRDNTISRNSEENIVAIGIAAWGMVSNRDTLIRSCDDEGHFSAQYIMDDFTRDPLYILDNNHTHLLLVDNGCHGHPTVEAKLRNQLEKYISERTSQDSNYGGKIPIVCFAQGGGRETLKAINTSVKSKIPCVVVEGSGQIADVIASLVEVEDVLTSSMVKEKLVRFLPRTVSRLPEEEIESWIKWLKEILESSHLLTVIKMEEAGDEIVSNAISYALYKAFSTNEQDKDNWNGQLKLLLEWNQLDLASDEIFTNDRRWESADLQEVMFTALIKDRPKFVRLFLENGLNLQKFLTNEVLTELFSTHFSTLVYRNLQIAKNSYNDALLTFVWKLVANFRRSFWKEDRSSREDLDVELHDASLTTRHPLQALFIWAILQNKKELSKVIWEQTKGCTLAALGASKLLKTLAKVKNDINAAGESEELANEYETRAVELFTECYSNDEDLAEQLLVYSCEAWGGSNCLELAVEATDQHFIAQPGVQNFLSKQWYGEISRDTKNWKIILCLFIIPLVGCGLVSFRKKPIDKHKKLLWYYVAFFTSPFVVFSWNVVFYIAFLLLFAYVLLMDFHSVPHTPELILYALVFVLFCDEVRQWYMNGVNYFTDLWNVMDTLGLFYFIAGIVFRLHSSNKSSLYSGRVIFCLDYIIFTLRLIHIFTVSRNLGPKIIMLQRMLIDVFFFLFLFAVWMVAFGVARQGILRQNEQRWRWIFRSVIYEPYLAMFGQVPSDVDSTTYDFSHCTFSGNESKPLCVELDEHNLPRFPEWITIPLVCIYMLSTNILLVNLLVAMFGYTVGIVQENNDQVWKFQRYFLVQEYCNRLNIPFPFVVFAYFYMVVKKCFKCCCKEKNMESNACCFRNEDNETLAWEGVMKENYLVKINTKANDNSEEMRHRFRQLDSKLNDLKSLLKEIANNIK
Procedure, shortened: as §1

[6] = high concentrations of FFA (30 to 300 µM)

T1 sequence (Q704Y3 whole entry): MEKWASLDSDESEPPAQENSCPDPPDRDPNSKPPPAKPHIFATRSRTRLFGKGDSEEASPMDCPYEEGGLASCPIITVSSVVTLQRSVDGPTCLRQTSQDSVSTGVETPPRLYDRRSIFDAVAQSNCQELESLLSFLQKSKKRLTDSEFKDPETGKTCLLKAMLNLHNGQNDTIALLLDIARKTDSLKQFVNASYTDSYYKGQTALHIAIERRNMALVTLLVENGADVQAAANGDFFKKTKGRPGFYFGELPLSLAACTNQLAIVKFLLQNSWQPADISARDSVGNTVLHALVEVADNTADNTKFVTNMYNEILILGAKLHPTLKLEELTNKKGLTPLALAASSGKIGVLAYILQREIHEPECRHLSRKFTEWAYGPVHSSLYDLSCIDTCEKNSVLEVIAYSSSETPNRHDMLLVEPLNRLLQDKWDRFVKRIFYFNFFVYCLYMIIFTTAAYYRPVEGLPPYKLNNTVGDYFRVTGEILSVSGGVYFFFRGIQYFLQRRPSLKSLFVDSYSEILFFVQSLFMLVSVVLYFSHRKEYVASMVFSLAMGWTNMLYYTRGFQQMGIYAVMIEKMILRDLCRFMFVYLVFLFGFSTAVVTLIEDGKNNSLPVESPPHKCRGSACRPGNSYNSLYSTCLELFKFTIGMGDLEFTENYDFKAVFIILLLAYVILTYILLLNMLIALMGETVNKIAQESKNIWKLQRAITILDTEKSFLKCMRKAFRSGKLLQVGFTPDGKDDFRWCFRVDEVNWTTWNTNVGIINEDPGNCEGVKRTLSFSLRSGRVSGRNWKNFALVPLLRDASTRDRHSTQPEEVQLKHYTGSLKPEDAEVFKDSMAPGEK

With O=C(O)c1ccccc1Nc1cccc(C(F)(F)F)c1 [FFA, flufenamic acid] the “suppression of 2APB-activated current” value (murine TRPV1 [1]; +100 mV) was 57%, the “suppression of 2APB-activated current” value (murine TRPV1 [1]; −100 mV) was 75% and the “Hill co-efficient at +100 mV” value ([2]; +100 mV) was 1.7 ± 0.2. The EC50 ([2]; EC50 for FFA-evoked whole-cell currents at +100 mV, +100 mV) was 44 ± 11 µM, the EC50 ([2]; EC50 for FFA-evoked whole-cell currents at −100 mV, −100 mV) was 55 ± 4 µM and the “Hill co-efficient at −100 mV” value ([2]; −100 mV) was 2.4 ± 0.1. The “concentration-response curve in triple cysteine mutant” value [3] was “right-shifted”, the threshold of activation (rat TRPA1) was “about 10 µM” and the “response to FFA and AITC together, % of that evoked by FFA alone” value (rat TRPA1; +100 mV) was 300 ± 52%. The “response to FFA and AITC together, % of that evoked by FFA alone” value (rat TRPA1; −100 mV) was 350 ± 62%, the “current stimulated by FFA and CA together, % of that evoked by FFA” value (rat TRPA1; +100 mV) was 223 ± 25% and the “current stimulated by FFA and CA together, % of that evoked by FFA” value (rat TRPA1; −100 mV) was 234 ± 43%. The “current with FFA at 14°C, % of that evoked by the same concentration at 22°C” value (rat TRPA1; +100 mV) was 226 ± 86%, the “current with FFA at 14°C, % of that evoked by the same concentration at 22°C” value (rat TRPA1; −100 mV) was 315 ± 85% and the “increase of FFA-activated current by raising bath Ca2+ to 10 mM” value (rat TRPA1; +100 mV) was 240 ± 39%. For the same compound, the “decrease of FFA-activated current amplitude in BAPTA-injected oocytes” value (rat TRPA1; +100 mV) was ~ 44%, the “decrease of FFA-activated current amplitude in BAPTA-injected oocytes” value (rat TRPA1; −100 mV) was ~ 33% and the “increase of FFA-activated current by raising bath Ca2+ to 10 mM” value (rat TRPA1; −100 mV) was 309 ± 49%. For the same compound, the “Hill co-efficient at +100 mV” value (rat TRPA1; +100 mV) was 2.2 ± 0.2, the EC50 (rat TRPA1; EC50 for current activation at +100 mV, +100 mV) was 78 ± 4 µM and the EC50 (rat TRPA1; EC50 for current activation at −100 mV, −100 mV) was 147 ± 4 µM. For the same compound, the “Hill co-efficient at −100 mV” value (rat TRPA1; −100 mV) was 2.2 ± 0.1, the “agonist effect on Fluo4 fluorescence ([Ca2+]i) in WI-38 cells” value ([4]; 300 µM) was “increased the Fluo4 fluorescence” and the “nH (Hill coefficient)” value ([4]; WI-38 cells) was 1.3 ± 0.2. For the same compound, the “effect on Fluo4 fluorescence in HEK293 cells” value (HEK293 cells) was “little effect”, the “increase in Fluo4 fluorescence upon application” value (murine TRPV3; FFA from 3.7 to 100 µM) was “no significant increase” and the “effect on [Ca2+]i increase elicited by the channel's agonist” value (“effect on [Ca2+]i increase elicited” below) (murine TRPV3; [6]) was “inhibited”. The “increase in Fura2 ratio upon application” value (murine TRPV1 [5]; FFA from 3.7 to 100 µM) was “no significant increase”, the “effect on [Ca2+]i increase elicited” value (murine TRPV1 [5]; [6]) was “inhibited” and the EC50 (human TRPA1) was 57 ± 5 µM. For the same compound, the “nH (Hill coefficient)” value (human TRPA1; HEK-A1 cells) was 1.6 ± 0.1, the Fluo4 fluorescence change (murine TRPM8; 300 µM FFA) was “slow fluorescence increase” and the “increase in Fluo4 fluorescence upon application” value (murine TRPM8; FFA from 3.7 to 100 µM) was “no significant increase”. The “effect on [Ca2+]i increase elicited” value (murine TRPM8; [6]) was “inhibited”.
